Data from ChEMBL document CHEMBL2413052, “Synthesis and initial in vitro biological evaluation of two new zinc-chelating compounds: comparison with TPEN and PAC-1” (Bioorg Med Chem, 2013).
Active and inactive are the calls of the source. No cut-off for these calls is given here.

How the values were obtained:
PC-12 [1] = test: Induction of apoptosis in rat PC12 cells at 200 uM after 24 hrs by trypan blue exclusion assay in presence of caspase-3 inhibitor C3-I; format: functional, cell-based
Summary of the method: (§1)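 PC12 cells exposed 24 h to chelator (25, 100 or 200 µM), alone or together with ZnSO4, caspase-3 inhibitor, or DHR as ROS scavenger. Each additive was also tested alone. Stained with trypan blue. Dead cells expressed as % of total cells. Mean of 4 experiments ± S.D. One-way ANOVA with Holm-Sidak, compared against DMSO.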

PC-12 [2] = test: Induction of apoptosis in rat PC12 cells at 200 uM after 24 hrs by trypan blue exclusion assay in presence of DHR; format: functional, cell-based; summary of the method: as §1
PC-12 [3] = test: Induction of apoptosis in rat PC12 cells at 200 uM after 24 hrs by trypan blue exclusion assay in presence of ZnSO4; format: functional, cell-based; summary of the method: as §1
PC-12 [4] = test: Induction of apoptosis in rat PC12 cells assessed as ROS induction by DHE oxidation-based fluorometric assay; format: functional, cell-based
PC-12 [5] = test: Induction of apoptosis in rat PC12 cells assessed as ROS induction at 200 uM measured after 1 to 4 hrs by DHR oxidation-based fluorometric assay; format: functional, cell-based
Summary of the method: (§2)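 PC12 cells in 96-well plates were loaded with DHR (0.1 µM) for 30 min at 37 °C, washed, then treated 1 h or 4 h. Medium was replaced with PBS and fluorescence read for 30 min (ex 485/em 535 nm). The slope gave ROS production, relative to the untreated-control slope at 4 h. Untreated and DMSO controls. Mean of 3 experiments ± S.D.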

PC-12 [6] = test: Induction of apoptosis in rat PC12 cells assessed as procaspase-3 activation at 200 uM after 24 hrs by fluorometric assay; format: functional, cell-based
Summary of the method: (§3)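 PC12 cells in 96-well plates were treated 4 h. Lysed in modified RIPA buffer (50 mM Tris-HCl pH 7.4, 1% Igepal, 0.25% deoxycholate, 150 mM NaCl, 1 mM EGTA) containing 20 µM (DEVD)2-rhodamine 110. Lysate incubated 24 h at 37 °C, fluorescence read at ex 485/em 535 nm. Wells with 1 µM Ac-DEVD-cmk served as negative control. DMSO control; staurosporine 0.5 and 1 µM as positive controls. Mean of 5 experiments ± S.D.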

PC-12 [7] = test: Induction of apoptosis in rat PC12 cells after 24 hrs by trypan blue exclusion assay; format: functional, cell-based; conditions: for EC50: PC-12, 24 h
Summary of the method: (§4)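 PC12 cells (rat pheochromocytoma) grown in DMEM with 5% horse serum, 10% FBS, penicillin/streptomycin and sodium pyruvate at 37 °C, 5% CO2. Treated 24 h at 10, 25, 50, 75, 100 and 200 µM in DMSO (0.1% final). Trypan blue in 0.9% NaCl added 1:4 for 30 min at 37 °C. Blue cells counted as dead, as % of total cells. Mean of 4 experiments ± S.D.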

PC-12 [8] = test: Induction of apoptosis in rat PC12 cells at 200 uM after 24 hrs by trypan blue exclusion assay; format: functional, cell-based; summary of the method: as §4
[9] = Distribution co-efficient, log D of the compound at pH 7.4; format: physicochemical; conditions: buffer
[10] = Metal chelating activity of the compound assessed as zinc affinity by UV spectroscopy; format: functional
Summary of the method: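 Compound diluted from a 10 mM DMSO stock to 50 µM final in 50 mM Hepes, 100 mM NaNO3, pH 7.4. ZnSO4 added at 0–1 equiv and equilibrated 60 min. Absorbance spectra recorded from 260 to 500 nm; change followed at 360 and 400 nm.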

PC-12 [11] = test: Induction of apoptosis in rat PC12 cells at 100 uM after 24 hrs by trypan blue exclusion assay in presence of caspase-3 inhibitor C3-I; format: functional, cell-based; summary of the method: as §1
PC-12 [12] = test: Induction of apoptosis in rat PC12 cells at 100 uM after 24 hrs by trypan blue exclusion assay in presence of ZnSO4; format: functional, cell-based; summary of the method: as §1
PC-12 [13] = test: Induction of apoptosis in rat PC12 cells at 100 uM after 24 hrs by trypan blue exclusion assay in presence of DHR; format: functional, cell-based; summary of the method: as §1
PC-12 [14] = test: Induction of apoptosis in rat PC12 cells assessed as ROS induction at 100 uM measured after 1 to 4 hrs by DHR oxidation-based fluorometric assay; format: functional, cell-based; summary of the method: as §2
PC-12 [15] = test: Induction of apoptosis in rat PC12 cells assessed as procaspase-3 activation at 100 uM after 24 hrs by fluorometric assay; format: functional, cell-based; summary of the method: as §3
[16] = Lipophilicity, log P of the compound; format: physicochemical; conditions: octanol/water
PC-12 [17] = test: Induction of apoptosis in rat PC12 cells at 25 uM after 24 hrs by trypan blue exclusion assay in presence of ZnSO4; format: functional, cell-based; summary of the method: as §1
PC-12 [18] = test: Induction of apoptosis in rat PC12 cells at 25 uM after 24 hrs by trypan blue exclusion assay in presence of caspase-3 inhibitor C3-I; format: functional, cell-based; summary of the method: as §1
PC-12 [19] = test: Induction of apoptosis in rat PC12 cells assessed as ROS induction at 25 uM measured after 1 to 4 hrs by DHR oxidation-based fluorometric assay; format: functional, cell-based; summary of the method: as §2
PC-12 [20] = test: Induction of apoptosis in rat PC12 cells assessed as procaspase-3 activation at 25 uM after 24 hrs by fluorometric assay; format: functional, cell-based; conditions: in the assay text read “after 4 hrs” for “after 24 hrs”; summary of the method: as §3
PC-12 [21] = test: Induction of apoptosis in rat PC12 cells assessed as procaspase-3 activation at 1 uM after 24 hrs by fluorometric assay; format: functional
Summary of the method: (§5)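 Rat PC12 cells were seeded in 96-well plates at 28 × 10^4 for 24 h, then treated for 4 h, with DMSO-treated cells as control. Cells were lysed in modified RIPA buffer (50 mM Tris-HCl pH 7.4, 1% Igepal, 0.25% deoxycholate, 150 mM NaCl, 1 mM EGTA) containing 20 µM (DEVD)2-Rhodamine 110. Lysate was incubated 24 h at 37 °C and read at ex 485/em 535 nm as RFU/million cells.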

PC-12 [22] = test: Induction of apoptosis in rat PC12 cells assessed as procaspase-3 activation at 0.5 uM after 24 hrs by fluorometric assay; format: functional; summary of the method: as §5

SMILES | Activity (PC-12 [1]) | Activity (PC-12 [2]) | Activity (PC-12 [3]) | Activity (PC-12 [4]) | Activity (PC-12 [5]) | Activity (PC-12 [6]) | Activity (PC-12 [7]) | EC50 (PC-12 [8]) | logD [9] | Kd [10] | EC50 (PC-12 [7]) | other results
O=C(CN1CCN(Cc2ccccc2)CC1)NNC(=O)CN(Cc1ccccn1)Cc1ccccn1 | inactive | inactive | Active | inactive | inactive | Active | Dose-dependent effect | ND(Insoluble) | 1.4 | 1000 pM | – | –
C=CCc1cccc(/C=N/NC(=O)CN2CCN(Cc3ccccc3)CC2)c1O [PAC-1] | – | – | – | inactive | – | – | Dose-dependent effect | – | – | 42000 pM | 122000 nM | Activity (PC-12 [11]): inactive; Activity (PC-12 [12]): inactive; Activity (PC-12 [13]): inactive; Activity (PC-12 [14]): Active; Activity (PC-12 [15]): Active; logP [16]: 3.43
c1ccc(CN(CCN(Cc2ccccn2)Cc2ccccn2)Cc2ccccn2)nc1 | – | – | – | inactive | – | – | Dose-dependent effect | – | – | 0.00026 pM | 38000 nM | Activity (PC-12 [17]): inactive; Activity (PC-12 [18]): inactive; Activity (PC-12 [19]): Active; Activity (PC-12 [20]): Active
Cc1ncc(CO)c(/C=N/NC(=O)CN2CCN(Cc3ccccc3)CC2)c1O | inactive | inactive | inactive | inactive | Active | Active | Dose-dependent effect | ND(Insoluble) | 1.27 | 0.2 pM | – | –
CN[C@@H]1C[C@H]2O[C@@](C)([C@@H]1OC)n1c3ccccc3c3c4c(c5c6ccccc6n2c5c31)C(=O)NC4 [STAUROSPORINE] | – | – | – | – | – | – | – | – | – | – | – | RFU (PC-12 [21]): 30000; RFU (PC-12 [22]): 6000
